The target in series [1] is Ubiquitin-conjugating enzyme E2 D3 (Mus musculus) (UniProt P61079). Kind of series: Inhibition of UbcH5c in mouse b.End3 cells assessed as decrease in TNF-alpha-mediated p65 phosphorylation preincubated for 2 hrs followed by TNF-alpha stimulation for 20 mins by Western blot analysis. The class given is cell-based. The method, boiled down:
(§1)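 bEnd.3 cells (DMEM, 10% FBS) were pretreated with compound at 2.5, 5 or 10 µM for 2 h, then stimulated with 20 ng/mL TNF-α (15 min in the methods, 20 min in the legend). Lysates were run on 10% SDS-PAGE and immunoblotted for phospho-IκBα, IκBα, phospho-p65 and p65, with GAPDH as loading control.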
A general note: In western blotting, separated proteins are transferred to a membrane and probed.

Series [2] shares this target. Kind of series: Inhibition of UbcH5c in mouse b.End3 cells assessed as decrease in TNF-alpha-mediated IkB-alpha phosphorylation at 10 uM preincubated for 2 hrs followed by TNF-alpha stimulation for 20 mins by Western blot analysis. The class given is cell-based. In outline: as §1
A short description of a further series: in vitro. The note with it: human, HEK-293T cells.
For series [3], the target named is Ubiquitin-conjugating enzyme E2 D3 (Mus musculus) (UniProt P61079). Kind of series: Inhibition of UbcH5c in mouse b.End3 cells assessed as decrease in TNF-alpha-mediated IkB-alpha degradation at 10 uM preincubated for 2 hrs followed by TNF-alpha stimulation for 15 mins by Western blot analysis.
Sequence of Ubiquitin-conjugating enzyme E2 D3 (Mus musculus) (P61079 whole entry, looked up): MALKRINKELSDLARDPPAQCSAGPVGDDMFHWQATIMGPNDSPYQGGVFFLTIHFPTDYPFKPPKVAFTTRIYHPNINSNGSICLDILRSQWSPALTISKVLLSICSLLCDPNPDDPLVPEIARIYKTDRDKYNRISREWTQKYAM
For series [4] the target is unchanged. Kind of series: Inhibition of UbcH5c in mouse b.End3 cells assessed as decrease in TNF-alpha-mediated IkB-alpha phosphorylation preincubated for 2 hrs followed by TNF-alpha stimulation for 20 mins by Western blot analysis. The class given is cell-based. The method, boiled down: as §1
Series [5] shares this target. Kind of series: Inhibition of UbcH5c in mouse b.End3 cells assessed as decrease in TNF-alpha-mediated IkB-alpha degradation preincubated for 2 hrs followed by TNF-alpha stimulation for 20 mins by Western blot analysis. The class given is cell-based. In outline:
as §1

For series [6], the target named is T1, Ubiquitin-conjugating enzyme E2 D3 (Homo sapiens, UniProt P61077). Kind of series: Binding affinity to human recombinant UbcH5c by SPR analysis. A general note: Surface plasmon resonance follows binding to a sensor surface in real time, without labels.
T1 sequence (P61077 whole entry, looked up): as the sequence (P61079 whole entry, looked up) above
Series [7] addresses T1, Ubiquitin-conjugating enzyme E2 D3. Kind of series: Inhibition of UbcH5c (unknown origin) at 1 uM preincubated for 15 mins followed by E1, Ub and ATP addition measured after 40 mins by Western blot analysis.

The source made the active and inactive calls. The rule behind the calls is not given here. Some results are limits rather than exact numbers.

One may read the Kd as a measure of binding affinity in units of concentration.

As for `C=C1C(=O)O[C@@H]2C3[C@@H](C)[C@@H](OC(=O)c4cccc(I)c4)CC[C@]3(C)CC[C@@H]12` (some centres not stated), the inhibition entry in series [1], in series [4] and in series [5] was “Dose-dependent effect” each time. Moreover, the inhibition result in series [2] and in series [3] was “Active” each time. The compound further came in with a cytotoxicity at 5 µM in the series “in vitro” of under 20%.
As to `C=C1C(=O)O[C@@H]2C[C@]3(C)C(=C[C@H]12)[C@@H](C)CC[C@H]3O`, the inhibition entry in series [2] and in series [3] was “Active” each time. Moreover, the Kd in series [6] worked out at 2580 nM.
For `C=C1C(=O)O[C@@H]2C3=C(C)[C@@H](OC(=O)c4ccc(Cl)cc4)CC3[C@](C)(OC(C)=O)CC[C@@H]12` (some centres not stated), the inhibition entry in series [1], in series [4] and in series [5] was “Dose-dependent effect” in each case. In addition, the inhibition entry in series [2] and in series [3] was “Active” in each case. This compound also registered a cytotoxicity at 5 µM in “in vitro” of under 20%.
`C=C1C(=O)O[C@@H]2C3[C@@H](C)[C@@H](OC(=O)C4CCCC4)CC[C@]3(C)CC[C@@H]12` (some centres not stated): in series [7], the inhibition result was “inactive”.
`C=C1C(=O)O[C@@H]2C3[C@@H](C)[C@@H](OC(=O)CCC)CC[C@]3(C)CC[C@@H]12` (some centres not stated): in series [7], the inhibition result is “inactive”.
On to `C=C1C(=O)O[C@@H]2C3[C@@H](C)[C@@H](OC(=O)C4CCCCC4)CC[C@]3(C)CC[C@@H]12` (some centres not stated), for which the inhibition result in series [7] is “inactive”.
Take `C=C1C(=O)O[C@H]2c3c(C)c(OC(=O)/C=C/c4cccnc4)cc(C)c3CC[C@@H]12`: the inhibition entry in series [1], in series [4] and in series [5] was “Dose-dependent effect” each time. Further, the inhibition result in series [2] and in series [3] was “Active” throughout. The cytotoxicity at 5 µM in “in vitro” is under 20%.
As for `C=C1C(=O)O[C@@H]2C3=C(C)[C@@H](OC(=O)c4ccc(C)cc4)CC3[C@](C)(OC(C)=O)CC[C@@H]12` (some centres not stated), the cytotoxicity at 5 µM in “in vitro” is under 20%.
Turning to `C=C1C(=O)O[C@@H]2C3[C@@H](C)[C@@H](OC(=O)c4ccc(I)cc4)CC[C@]3(C)CC[C@@H]12` (some centres not stated), the inhibition result in series [1], in series [4] and in series [5] was “Dose-dependent effect” in each case. The inhibition entry in series [2] and in series [3] was “Active” each time. This compound showed a cytotoxicity at 5 µM in the series “in vitro” of under 20%.
With `C=C1C(=O)O[C@@H]2C3[C@@H](C)[C@@H](OC(=O)c4ccco4)CC[C@]3(C)CC[C@@H]12` (some centres not stated), in “in vitro”, the cytotoxicity at 5 µM is under 20%.
For `C=C1C(=O)O[C@@H]2C3[C@@H](C)[C@@H](OC(C)=O)CC[C@]3(C)CC[C@@H]12` (some centres not stated), the inhibition entry in series [7] is “inactive”.
`C=C1C(=O)O[C@H]2c3c(C)c(OCc4ccc(OC(F)(F)F)cc4)cc(C)c3CC[C@@H]12`: the cytotoxicity at 5 µM in the series “in vitro” was under 20%.
Still for that read-out and setting: next, `C=C1C(=O)O[C@H]2c3c(C)c(OC(=O)/C=C/c4cccs4)cc(C)c3CC[C@@H]12`: under 20%; `C=C1C(=O)O[C@H]2c3c(C)c(OC(=O)/C=C/c4ccc(OC(F)(F)F)cc4)cc(C)c3CC[C@@H]12`: under 20%.
Take `C=C1C(=O)O[C@@H]2C3[C@@H](C)[C@@H](OC(=O)CCCC)CC[C@]3(C)CC[C@@H]12` (some centres not stated): in series [7], the inhibition entry was “inactive”.
With `C=C1C(=O)O[C@H]2c3c(C)c(OCc4ccccc4C(F)(F)F)cc(C)c3CC[C@@H]12`, the cytotoxicity at 5 µM in “in vitro” was under 20%.
As to `C=C1C(=O)O[C@@H]2C3[C@@H](C)[C@@H](OC(=O)CC)CC[C@]3(C)CC[C@@H]12` (some centres not stated), the inhibition entry in series [7] is “inactive”.
In “in vitro”, `C=C1C(=O)O[C@@H]2C3=C(C)[C@@H](OC(=O)/C=C/c4ccc(OCCC)cc4)CC3[C@](C)(OC(C)=O)CC[C@@H]12` (some centres not stated) returned a cytotoxicity at 5 µM of under 20%.
Same read-out and setting: next, `C=C1C(=O)O[C@H]2c3c(C)c(OC(=O)c4cccnc4)cc(C)c3CC[C@@H]12`: under 20%.
With `C=C1C(=O)O[C@@H]2C3=C(C)[C@@H](OC(=O)c4ccccc4)CC3[C@](C)(OC(C)=O)CC[C@@H]12` (some centres not stated), the inhibition entry in series [1], in series [4] and in series [5] was “Dose-dependent effect” throughout. Also, the inhibition entry in series [2] and in series [3] was “Active” in each case. The same compound returned a cytotoxicity at 5 µM in the series “in vitro” of under 20%.

These data come from ChEMBL document CHEMBL4028851, “Discovery of Potent Small-Molecule Inhibitors of Ubiquitin-Conjugating Enzyme UbcH5c from α-Santonin Derivatives” (J Med Chem, 2017).
